# TAAR1 agonist – agonists of human TAAR1. CHO RD-HGA16 TAAR1, Fluo-8 calcium fluorescence; vehicle wells 0%, saturating PEA agonist 100%. 0.99% of 360,000 active. activation, % at 3 µM. Q96RJ0;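 active = activation above the mean activation of all test compounds in the run plus 3 SD, cut at about 38% in these data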
# Target sequence (Q96RJ0 whole entry, looked up): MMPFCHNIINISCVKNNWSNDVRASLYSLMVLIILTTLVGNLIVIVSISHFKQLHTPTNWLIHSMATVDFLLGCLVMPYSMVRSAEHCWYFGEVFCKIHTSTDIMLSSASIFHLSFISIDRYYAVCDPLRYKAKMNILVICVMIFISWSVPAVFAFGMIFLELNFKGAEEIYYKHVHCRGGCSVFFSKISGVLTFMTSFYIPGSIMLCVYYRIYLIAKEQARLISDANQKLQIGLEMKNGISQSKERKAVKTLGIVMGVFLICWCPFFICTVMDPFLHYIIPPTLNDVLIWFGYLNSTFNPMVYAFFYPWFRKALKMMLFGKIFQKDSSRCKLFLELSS
#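 System: CHO RD-HGA16 cells carrying human TAAR1 plus Gα16; Incubation: 17-24 h seeding, 75 min 37 °C dye, 30 min RT; Measured by: Fluo-8 fluorescence, 5 s baseline then 140 s kinetic read; Control set: DMSO and PEA EC100; Replication: single well for each compound.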
# GalR3 antag – antagonists of human GalR3. HEK293 GalR3-CNG cAMP membrane potential fluorescence; galR3 body fused to GalR1 C-terminus. inhibition, % at 3 µM. 0.44% of 360,000 active. AID 651719;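 active = inhibition above the screen-wide average plus 3 SD, cut at about 13% in these data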;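 also: forskolin and galanin both at EC90 stimulate the cells; cAMP rise reported by CNG channel membrane potential dye signal; 0% = forskolin plus galanin with DMSO and 100% = forskolin alone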
# TAAR1 antagonist – human TAAR1 antagonism | CHO RD-HGA16 TAAR1, Fluo-8 calcium fluorescence, antagonist | inhibition, % at 3 µM | 1.5% of 360,000 active;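 active = inhibition above a per-plate cutoff, the mean inhibition of test compounds on that plate plus 3 SD, cut at about 49% in these data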;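 also: 0% = DMSO plus EC80 beta-PEA response and 100% = DMSO alone without agonist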
#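 Material: RD-HGA16 CHO cells with stable hTAAR1 and Gα16; Dosing: single nominal final test compound concentration of 3 µM; Schedule: seeding 17-24 h prior, 75-min 37 °C, 30-min RT dye loading; Detection: kinetic Fluo-8 calcium fluorescence measurement; Measure: % inhibition from peak post-agonist over basal fluorescence ratio; Benchmarks: vehicle and agonist controls.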
# CHO parental Ca – signal in parental CHO cells, OX1R antagonist counter-screen. inhibition, % at 5.6 µM. 0.63% of 330,000 active. parental CHO-K1, ATP-induced calcium, Fluo-8 fluorescence. AID 463079;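 active = inhibition above that plate's mean sample inhibition plus 3 SD, cut at about 26% in these data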;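 also: 0% = ATP-challenged DMSO wells and 100% = DMSO wells without ATP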
#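 Test system: parental CHO cells; detection: calcium-sensitive Fluo-8 fluorescence; evaluation: percent inhibition of calcium signal; also added: ATP as calcium-mobilizing challenge; repeats: one well per compound; control set: ATP-challenged DMSO wells low, unchallenged DMSO wells high; compound: single nominal dose of 5.6 µM per compound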
# OX1R antag-1 – OX1R (human) antagonism | 1.8% of 330,000 active | AID 485270 | inhibition, % at 6.6 µM | OX1R-expressing cells, FRET antagonist read-out | O43613; in the data active = inhibition mostly above about 38%, no sharp cut-off; inactive = mostly below about 40%;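 also: 0% = agonist challenge alone and 100% = reference antagonist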
# Target sequence (O43613 whole entry, looked up): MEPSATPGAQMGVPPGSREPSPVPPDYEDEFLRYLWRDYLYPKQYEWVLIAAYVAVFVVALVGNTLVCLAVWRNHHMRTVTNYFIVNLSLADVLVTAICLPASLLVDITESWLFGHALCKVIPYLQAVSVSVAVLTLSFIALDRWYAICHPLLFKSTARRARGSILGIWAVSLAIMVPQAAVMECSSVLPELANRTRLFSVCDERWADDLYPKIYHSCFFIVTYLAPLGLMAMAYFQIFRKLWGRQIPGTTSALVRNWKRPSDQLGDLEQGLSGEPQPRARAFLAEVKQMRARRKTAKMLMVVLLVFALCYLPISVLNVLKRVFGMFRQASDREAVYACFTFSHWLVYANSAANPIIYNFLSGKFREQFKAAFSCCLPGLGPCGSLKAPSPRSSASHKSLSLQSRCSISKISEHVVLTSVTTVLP
# OX1R antag-2 – blocks the human orexin 1 receptor. O43613. CHO/OX1R cells, Fluo-8 calcium fluorescence, orexin A. inhibition, % at 5 µM. 0.43% of 330,000 active. AID 434989;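 active = inhibition above its plate's threshold, mean inhibition of all tested compounds on the plate plus 3 SD, cut at about 37% in these data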;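 also: 0% = orexin A challenge wells and 100% = SB-334867-A antagonist wells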
# TAAR1 nonsel count – nonselective antagonism, TAAR1 counter-screen; inhibition, % at 3 µM; 77% of 2,400 active; shares compounds with TAAR1 antagonist; counterscreen cell line, calcium fluorescence, antagonist mode; in the data active = inhibition above about 22%;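 also: CHO-Ga16 host cells stimulated with ATP at an EC80 level; 0% = agonist EC80 plus vehicle and 100% = vehicle without agonist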
# TAAR1 ant conf – human TAAR1 antagonism, confirmed; shares compounds with TAAR1 antagonist; TAAR1-expressing cells, fluorescence antagonist read-out; inhibition, % at 3 µM; 40% of 2,400 active; in the data active = inhibition above about 49%;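 also: CHO-Ga16 host cells challenged with agonist PEA near its EC80; 0% = agonist at EC80 plus vehicle and 100% = vehicle with no agonist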
# Ga16 ag counter-1 – counter-screen for TAAR1 antagonists: nonselective Ga16 agonists | activation, % at 3 µM | 18% of 2,400 active | Ga16-expressing cells, calcium fluorescence, agonist counterscreen | shares compounds with TAAR1 antagonist | AID 651953; in the data active = activation above about 12%;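 also: 0% = vehicle wells and 100% = saturating stimulus response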
# TAAR1 ag counter – counter-screen for human TAAR1 antagonists: TAAR1 agonists; shares compounds with TAAR1 antagonist; hTAAR1 cell line, fluorescence activation, agonist mode; activation, % at 3 µM; 2% of 2,400 active; AID 651955; in the data active = activation above about 37%;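 also: CHO cells stably expressing TAAR1 with calcium dye readout; 0% = DMSO vehicle and 100% = full agonist response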
# TAAR1 ag conf – human TAAR1 agonism, confirmed | shares compounds with TAAR1 agonist | CHO RD-HGA16 TAAR1, Fluo-8 calcium fluorescence; scaled: DMSO 0%, maximal phenethylamine 100% | activation, % at 3 µM | 82% of 2,400 active | AID 651783;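 active = activation above a cutoff set at the run's mean compound activation plus 3 SD, cut at about 39% in these data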
# Ga16 ag counter-2 – nonselective agonist in parental cells, TAAR1 agonist counter-screen. shares compounds with TAAR1 agonist. CHO-Ga16 parental, Fluo-8 calcium fluorescence; normalized to maximal ATP response, DMSO zero. activation, % at 3 µM. 50% of 2,400 active;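 active = activation above the run cutoff, the mean activation over all tested wells plus 3 SD, cut at about 12% in these data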;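 also: 0% = DMSO wells and 100% = maximal ATP response on the peak over basal ratio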
# TAAR1 desensitize – TAAR1 response desensitization, agonist counter-screen | shares compounds with TAAR1 agonist | CHO RD-HGA16 hTAAR1, Fluo-8 calcium, beta-PEA response inhibition | inhibition, % at 3 µM | 46% of 2,400 active | AID 651951;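 active = inhibition above the run cutoff, the mean inhibition of all test compounds plus 3 SD, cut at about 49% in these data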;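 also: beta-PEA stimulus applied at its EC80; loss of beta-PEA calcium signal after compound pretreatment read as receptor desensitization; 0% = DMSO with beta-PEA at EC80 and 100% = DMSO alone without agonist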
# Ga16 antag count – counter-screen for TAAR1 agonists: nonselective Ga16 antagonists; CHO-Ga16 ATP-induced calcium, Fluo-8 fluorescence; inhibition, % at 3 µM; 39% of 2,400 active; shares compounds with TAAR1 agonist;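 active = inhibition above the plate's mean compound inhibition plus 3 SD, computed per plate, cut at about 22% in these data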;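 also: 0% = EC80 ATP with DMSO and 100% = DMSO wells without ATP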
# Starred values were filed as active, the others as inactive; / = not tested or not shown. Hits are enriched below; roughly 4.3% of the tested compounds scored in any of these assays.
SMILES,TAAR1 agonist,GalR3 antag,TAAR1 antagonist,CHO parental Ca,OX1R antag-1,OX1R antag-2,TAAR1 ag conf,Ga16 ag counter-2,TAAR1 desensitize,Ga16 antag count,others
CN(C)P1(=O)N(C)CCN1C,2,-4,-28,/,/,/,/,/,/,/,
COC(=O)C1=C(c2ccc(F)cc2OCc2ccccc2)C[C@@H]2CC[C@H]1N2C(=O)NCc1ccc(OC)cc1,13,-6,62*,-18,10,6,/,/,/,/,TAAR1 nonsel count=21;TAAR1 ant conf=45;Ga16 ag counter-1=4;TAAR1 ag counter=4
CCN(CC)Cc1c[nH]c2ccccc12,9,-2,10,-14,16,-13,/,/,/,/,
CNCC(C)c1ccccc1 (stereo not drawn),84*,-3,59*,0,2,-14,94*,1,83*,2,
CN(CCc1ccccc1)Cc1c[nH]c2ccccc12,93*,-10,84*,-3,10,-10,96*,2,77*,2,
CC1(C)N=C(c2ccccc2)[C@@H]2C(c3ccc([N+](=O)[O-])cc3)N21 (stereo partly drawn),1,-6,4,-5,38,4,/,/,/,/,
C[N+](C)(C)CC1CCCC(C[N+](C)(C)C)C1=O (stereo not drawn),0,-3,1,/,/,/,/,/,/,/,
CN1CC(C(=O)c2ccc(Cl)cc2)C(c2ccccc2)C1 (stereo not drawn),45*,-13,2,-28,11,-25,75*,13*,36,11,
CC1=C(N2CC2)C(=O)C(CO)=C(N2CC2)C1=O,4,-5,-9,/,/,/,/,/,/,/,
COC(=O)C1=C(c2cccc(Cl)c2)C[C@@H]2CC[C@H]1N2C(=O)NCC1CC1,0,0,9,-17,12,-20,/,/,/,/,
C1=C(c2ccccc2)CCNC1,19,3,-33,-11,1,-13,/,/,/,/,
Cc1cc(C)cc(N2C(=O)NC(=O)/C(=C\c3cccn3-c3ccc(Cl)cc3)C2=O)c1,51*,0,32,-8,15,-13,37,12*,36,20,
O=C1NC(=O)N(c2cccc(Cl)c2)C(=O)/C1=C\c1ccc(Sc2nc3ccccc3[nH]2)o1,118*,-2,75*,39*,9,62*,26,32*,29,38*,
O=C1NC(=O)N(c2ccccc2)C(=O)/C1=C/c1ccc(Sc2ccccc2)o1,/,/,/,-4,8,8,/,/,/,/,
COCCNCCOc1ccc(C(C)(C)c2ccccc2)cc1,20,0,-2,14,17,-14,/,/,/,/,
CC(C)S(=O)(=O)N1Cc2ccccc2-n2nncc2C1,0,-4,16,/,/,/,/,/,/,/,
CCCCCn1c(=O)c(C(=O)Nc2ncccc2C)c(O)c2ccccc21,54*,-11,11,-1,5,-8,54*,86*,35,44*,
CCC1(C)OC(c2ccccc2)=C/C(=C/C=C2C(=O)NC(=O)NC2=O)O1 (stereo not drawn),70*,1,68*,/,/,/,20,24*,26,42*,
CCOC(=O)CC(SP1(=S)OCC2(CCCCC2)CO1)C(=O)OCC (stereo not drawn),1,-7,58*,/,/,/,/,/,/,/,TAAR1 nonsel count=17;TAAR1 ant conf=29;Ga16 ag counter-1=4;TAAR1 ag counter=1
O=C1NCN(c2ccccc2)C12CCN(C(c1cc3ccccc3o1)c1nnnn1C1CCCCC1)CC2 (stereo not drawn),1,-5,-10,/,/,/,/,/,/,/,
CCCCn1nnnc1C(C1CC1)N1CCC2(CC1)C(=O)NCN2c1ccccc1 (stereo not drawn),1,-5,-12,/,/,/,/,/,/,/,
O=C(Nc1ccc(Cl)cc1)Nc1nccs1,50*,-1,33,-7,44,-7,56*,8,34,22*,
NCC(=O)c1ccccc1,89*,-4,53*,/,/,/,89*,7,88*,2,
Cc1cccc(C)c1-n1nnnc1C(CCc1ccccc1)N1CCC(n2c(=O)[nH]c3ccccc32)CC1 (stereo not drawn),4,1,16,/,/,/,/,/,/,/,
CN(C)c1ccc(/C=C/C=C/c2sc3ccccc3[n+]2C)cc1,-1,6,2,9,25,-7,/,/,/,/,
SMILES,TAAR1 agonist,GalR3 antag,TAAR1 antagonist,CHO parental Ca,OX1R antag-1,OX1R antag-2,TAAR1 ag conf,Ga16 ag counter-2,TAAR1 desensitize,Ga16 antag count,others
Cc1ccc(N2C(=O)/C(=C/N3CCN(C(=O)c4ccco4)CC3)C(=O)NC2=S)cc1C,56*,0,-7,-2,16,-1,73*,1,6,2,
CC(C)C[C@@H]1COc2cc(N3CCN(C)CC3)ccc2S(=O)(=O)N1,1,-7,-2,/,/,/,/,/,/,/,
COc1ccc(CNCCc2ccccc2F)c(OC)c1C,84*,-5,73*,-17,0,-37,93*,8,80*,10,
COc1ccc(-n2nnnc2C(CCc2ccccc2)N2CCC(n3c(=O)[nH]c4ccccc43)CC2)cc1 (stereo not drawn),7,-5,57*,/,/,/,/,/,/,/,TAAR1 nonsel count=9;TAAR1 ant conf=39;Ga16 ag counter-1=5;TAAR1 ag counter=4
COc1ccc(-n2c(/C=C/c3ccc(O)c(OC)c3)nc3ccccc3c2=O)cc1,7,-11,59*,-4,24,8,/,/,/,/,TAAR1 nonsel count=29*;TAAR1 ant conf=43;Ga16 ag counter-1=7;TAAR1 ag counter=4
Cn1cccc1CNCCc1ccccc1F,63*,-4,67*,-15,6,-26,102*,-1,82*,5,
CC(NC1=NCCS1)c1ccccc1 (stereo not drawn),/,-3,/,6,12,2,/,0,/,0,

# Bioassay records as filed in PubChem BioAssay.
